A selection: hits, their analogues and other compounds. The true share with any hit is near 2.4%.
TDP2 absorb: human TDP2 enzyme inhibitors, primary screen, biochemical, epi absorbance, recombinant enzyme; Tyrosyl-DNA phosphodiesterase 2 (Homo sapiens), O95551; T5PNP hydrolysis, p-nitrophenol absorbance 415 nm; inhibition, % at 12.8 µM; 0.34% of 370,000 active;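 active = inhibition above the mean of all tested compounds plus 3 SD, set per campaign, cut at about 25% in these data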
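test system = human TDP2 enzyme | input = TDP2 enzyme at 120 nM final | medium = 50 mM Tris-HCl pH 7.5 with Mg2+, KCl, DTT, BSA | also added = T5PNP substrate, 5 mM | times = 2 h at 37 °C | technique = epi absorbance | benchmarks = high control without enzyme, low control DMSO plus TDP2 | replication = each compound tested once, singlicate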
PAD4 FP inh: human PAD4 inhibitors, primary screen, biochemical, fluorescence polarization, 1536-well format; inhibition, % at 6.36 µM; recombinant PAD4, RCA probe fluorescence polarization; AID 485272, 2010; 0.41% of 330,000 active;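 active = percent inhibition above a cutoff equal to the mean of all tested compounds plus 3 SD, cut at about 15% in these data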
Target sequence (Q9UM07 whole entry, looked up): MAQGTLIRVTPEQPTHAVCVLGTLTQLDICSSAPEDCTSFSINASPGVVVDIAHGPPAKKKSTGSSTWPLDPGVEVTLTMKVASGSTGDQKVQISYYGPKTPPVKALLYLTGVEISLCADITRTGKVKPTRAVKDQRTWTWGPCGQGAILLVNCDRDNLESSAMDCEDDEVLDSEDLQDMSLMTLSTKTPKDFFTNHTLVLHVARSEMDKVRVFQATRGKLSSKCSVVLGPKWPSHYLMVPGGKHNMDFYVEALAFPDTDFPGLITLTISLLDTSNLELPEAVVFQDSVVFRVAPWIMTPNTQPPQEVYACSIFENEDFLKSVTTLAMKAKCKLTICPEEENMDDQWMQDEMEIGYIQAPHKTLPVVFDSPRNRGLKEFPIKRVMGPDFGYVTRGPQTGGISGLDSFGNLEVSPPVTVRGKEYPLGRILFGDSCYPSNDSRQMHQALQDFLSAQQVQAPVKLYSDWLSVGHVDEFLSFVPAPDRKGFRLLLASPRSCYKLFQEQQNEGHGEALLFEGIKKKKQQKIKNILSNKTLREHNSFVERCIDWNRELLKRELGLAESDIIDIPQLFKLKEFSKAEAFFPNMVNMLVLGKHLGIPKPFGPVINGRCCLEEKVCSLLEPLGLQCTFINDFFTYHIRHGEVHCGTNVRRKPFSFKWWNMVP
Apaf-1 inh: inhibitors of human Apaf-1 apoptosome, primary screen, biochemical, DEVD-Rh110 fluorescence, uHTS; reconstituted apoptosome caspase-3 activity; inhibition, % at 20 µM; 0.71% of 330,000 active; Apoptotic protease-activating factor 1 (Homo sapiens), O14727; active = inhibition of at least 40% at 20 µM
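System – cell-free apoptosome with Apaf-1, procaspase-3 and caspase-9 · Buffer or medium – pH 7.5 Hepes buffer with CHAPS, BSA, DTT · Also added – cytochrome c with DEVD-Rh110 · Times – 30 min compound preincubation, 50 min activation, room temperature · Technique – Rh110 fluorescence intensity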
TCR-CD3 inh: inhibitors of human TCR-CD3 interaction, primary screen, biochemical, fluorescence, TAMRA-labeled TCR probe | T-cell receptor (TCR) | inhibition, % at 9.4 µM | 0.37% of 360,000 active; in the data active = inhibition above about 19%;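 also: recombinant mutant TCR 2C K166C tagged with TAMRA read by polarization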
GSTO1 inh: inhibitors of recombinant GSTO1, primary screen, counter-screen for RBBP9 inhibitor project, biochemical, fluorescence polarization; Glutathione S-transferase omega-1 (Homo sapiens), P78417; AID 1974, 2009; inhibition, % at 5.96 µM; activity-based probe fluorescence polarization; 1.1% of 300,000 active;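 active = inhibition above the campaign mean inhibition plus 3 SD, cut at about 35% in these data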
SIAE primary: human SIAE inhibitors, primary screen, biochemical, fluorescence polarization, FP-Rh probe, 1536-well HTS; Sialate O-acetylesterase (Homo sapiens), Q9HAT2; SIAE FP-Rh probe binding; inhibition, % at 9.66 µM; 0.69% of 370,000 active; AID 1053197, 2014;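 active = inhibition above a cutoff: mean of compounds within the control limits plus 3 SD of those, cut at about 17% in these data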
SIAE inh conf: human SIAE inhibitors, retest, confirmation, biochemical, fluorescence polarization, FP-Rh probe, triplicate; 13% of 2,300 active; inhibition, % at 9.66 µM; SIAE FP-Rh activity-based probe; shares compounds with SIAE primary;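 active = mean inhibition of the replicates above the hit cutoff set in the primary screen, cut at about 17% in these data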;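 also: inhibitors lower polarization as more probe stays unbound to SIAE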
Large screens that a line does not name were inactive (follow-up assays come after a bar, where shown).

CC(C)NC(=S)Nc1ccc2cn[nH]c2c1	SIAE primary 19 | SIAE inh conf inactive
Cc1ccc(/C=C/c2nc3ccccc3[nH]2)o1	SIAE primary 24 | SIAE inh conf inactive
C=CCCC(=O)NC1CC(C)(C)Cc2c1cnn2-c1cccc(F)c1 (stereo not given)	none
O=C(COc1ccccc1)NC(=S)Nc1cccc2c(O)cccc12	SIAE primary 25 (no result: PAD4 FP inh, Apaf-1 inh, GSTO1 inh) | SIAE inh conf inactive
COc1cc(CNC(=O)c2cc(C(=O)NCc3cc(OC)cc(OC)c3)n(C)n2)cc(OC)c1	SIAE primary 20 (no result: PAD4 FP inh, GSTO1 inh) | SIAE inh conf inactive
O=C(CSc1nnc(-c2cccc(F)c2)o1)NC1CCCC1	SIAE primary 20 (no result: PAD4 FP inh, GSTO1 inh) | SIAE inh conf inactive
O=C(CN1C(=O)/C(=C2/SC(=S)N(CCS(=O)(=O)O)C2=O)c2ccccc21)Nc1cccc(C(F)(F)F)c1	SIAE primary 22 (no result: GSTO1 inh) | SIAE inh conf 22
CCOC(=O)N1CCN(Cc2c(F)cccc2F)CC1	none
COc1ccc(S(=O)(=O)n2nc(OC(=O)C3CCCCC3)cc2N)cc1	SIAE primary 43 | SIAE inh conf 50
CCCCn1c(N)c(N(C(=O)CSc2nnnn2-c2ccccc2)C2CCCC2)c(=O)[nH]c1=O	SIAE primary 22 (no result: GSTO1 inh) | SIAE inh conf inactive
Cc1ccc(N2CCN(S(=O)(=O)c3c(C)nc4sccn4c3=O)CC2C)cc1 (stereo not given)	none (no result: PAD4 FP inh, Apaf-1 inh, GSTO1 inh)
CCOc1ccc(N=C2NC(=O)S/C2=C\c2ccc(N(C)C)cc2)cc1	none
CC(C)NC(=O)c1ccc(N2CCOCC2)nc1	SIAE primary 19 | SIAE inh conf inactive
CC(CC(=O)N1CCN(S(=O)(=O)c2ccc(Cl)cc2)CC1)n1cncn1 (stereo not given)	SIAE primary 18 | SIAE inh conf inactive
Cc1csc(N/N=C/c2ccc(O)c([N+](=O)[O-])c2)n1	GSTO1 inh 84, SIAE primary 17 | SIAE inh conf inactive
CCCCCCn1c(N(CC)CC)nc2c1c(=O)[nH]c(=O)n2C	SIAE primary 23 | SIAE inh conf inactive
C[C@@H]1Cn2cnc(C(=O)NCc3ccc(CNC(=O)OC(C)(C)C)cc3)c2C(=O)N1	none (no result: PAD4 FP inh, Apaf-1 inh, GSTO1 inh)
Cc1ccc(C(=O)Nc2cccc(C(=O)N3CCOCC3)c2)cc1	SIAE primary 26 | SIAE inh conf inactive
CN1CCC(=NNC(=O)CN(c2cccc([N+](=O)[O-])c2)S(=O)(=O)c2ccccc2)CC1	SIAE primary 23 | SIAE inh conf inactive
CN(C)c1ccc(C2Nc3cccc4cccc(c34)N2)cc1	SIAE primary 38 | SIAE inh conf inactive
COC(=O)Nc1ncc(CN2CCc3ccccc3C2)s1	SIAE primary 78 | SIAE inh conf inactive
Cc1ccc(S(=O)(=O)n2nc(OC(=O)C3CCCCC3)cc2N)cc1	SIAE primary 36 | SIAE inh conf 38
O=C(Cc1cn(Cc2ccccc2)c2ccccc12)Nc1ccc(Nc2cccnc2)cc1	SIAE primary 26 (no result: PAD4 FP inh, Apaf-1 inh, GSTO1 inh) | SIAE inh conf 28
CCC(c1ccccc1)c1noc(CCN(CC)CC)n1 (stereo not given)	SIAE primary 20 (no result: PAD4 FP inh, Apaf-1 inh, GSTO1 inh) | SIAE inh conf inactive
CCCNC(=O)c1[nH]c(C)c(C(=O)OCC)c1C	none (no result: TDP2 absorb, TCR-CD3 inh, SIAE primary)
COC(=O)CCCCCc1ccc(C(C)=O)s1	SIAE primary 17 | SIAE inh conf inactive
O=C(OCC(=O)c1c[nH]c2ccccc12)c1cccc([N+](=O)[O-])c1	SIAE primary 21 (no result: GSTO1 inh) | SIAE inh conf inactive
CNCC(O)C(O)C(O)C(O)CO (stereo not given)	none
CN(C(=O)COC(=O)c1ccc(Cl)c(S(=O)(=O)N2CCCCCC2)c1)C1CCS(=O)(=O)C1 (stereo not given)	SIAE primary 19 (no result: GSTO1 inh) | SIAE inh conf inactive
CCC(CC)C(=O)NCCc1ccc(OC)cc1	SIAE primary 17 | SIAE inh conf inactive
CCN(CC)CCNC(=O)c1cccc(NC(=O)C(=O)c2ccccc2NC(C)=O)c1	none
Nc1ccccc1C(=O)/C=C/c1ccc2c(c1)OCO2	none
Cc1nc(N2CCN(S(=O)(=O)c3ccc(Br)cc3)CC2)c2c(C)c(C)sc2n1	SIAE primary 19 | SIAE inh conf inactive
COc1ccc(-c2nnc3c4ccccc4c(C)nn23)cc1	none
CC1CCC(C(C)C)C(OC(=O)COC(=O)c2cc(O)ccc2N)C1 (stereo not given)	SIAE primary 20 | SIAE inh conf inactive
CC(=O)NCCn1c(C)cc2ccccc21	none
O=C1CCCN1c1ccc(S(=O)(=O)N2CCCCC2)cc1	SIAE primary 17 | SIAE inh conf inactive
CCOC(=O)C1CN(S(C)(=O)=O)c2cc(CC(=O)OC)ccc2O1 (stereo not given)	SIAE primary 29 | SIAE inh conf inactive
CSc1nc2cc(F)c(F)cc2n1C	none
O=C(NCCN1CCOCC1)c1cccc(S(=O)(=O)N(Cc2ccccc2)c2ccccc2)c1	none
CCN(CC(=O)NCc1ccc(Cl)cc1)C(=O)CCC(=O)c1ccc(F)cc1	SIAE primary 20 | SIAE inh conf inactive
C=CCSc1nnc(NC(=O)CCNC(=O)c2ccco2)s1	none
O=C(c1cccc(S(=O)(=O)Nc2ccc(F)cc2)c1)N1CCOCC1	none (no result: GSTO1 inh)
COCN(C#N)c1nc(OC)nc(OC)n1	none
CC1(NC(=O)NCc2ccccc2)CCS(=O)(=O)C1 (stereo not given)	none
Cc1ccc2[nH]c(C(=O)N/N=C/c3ccc([N+](=O)[O-])cc3)c(C)c2c1	none (no result: PAD4 FP inh, GSTO1 inh)
Cc1ccc(S(=O)(=O)N2CCC(C(=O)OCC(=O)N(C)Cc3ccccc3)CC2)cc1C	none
Cc1cc(C)cc(NC(=S)Nc2cccc3ccccc23)c1	none

Source: PubChem BioAssay (several laboratories)
